Usually pIC50 stands for the IC50 on a negative log10 scale, so that one unit is a factor of ten.

pIC50: −log10 of the molar value.

Data on 15 molecules can be found in ChEMBL document CHEMBL1926509, “Discovery of pyrazolo[1,5-a]pyridines as p110α-selective PI3 kinase inhibitors” (Bioorg Med Chem, 2012).

For assay [1], the target named is Phosphatidylinositol 4,5-bisphosphate 3-kinase catalytic subunit alpha isoform (Homo sapiens, UniProt P42336). As to the kind of experiment: Inhibition of recombinant PI3K p110alpha using L-alpha-phosphatidylinositol as substrate and [gamma33P]ATP after 60 mins by thin layer chromatographic technique. The gist of the method: (§1)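 In-house recombinant class Ia PI3K isoform (0.1 µg) with L-α-phosphatidylinositol substrate in lipid kinase buffer (Tris–HCl pH 7.4, NaCl, EDTA), 1% DMSO final. Started with ATP mix (5 mM MgCl₂, 100 µM ATP plus [γ-³³P]ATP), 1 h at room temperature, stopped with 1 M HCl. Lipids extracted in two steps, separated by TLC, read by phosphorimager. Nine inhibitor concentrations; IC50 averaged over two experiments.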
Phosphatidylinositol 4,5-bisphosphate 3-kinase catalytic subunit alpha isoform, sequence (P42336 whole entry, canonical isoform): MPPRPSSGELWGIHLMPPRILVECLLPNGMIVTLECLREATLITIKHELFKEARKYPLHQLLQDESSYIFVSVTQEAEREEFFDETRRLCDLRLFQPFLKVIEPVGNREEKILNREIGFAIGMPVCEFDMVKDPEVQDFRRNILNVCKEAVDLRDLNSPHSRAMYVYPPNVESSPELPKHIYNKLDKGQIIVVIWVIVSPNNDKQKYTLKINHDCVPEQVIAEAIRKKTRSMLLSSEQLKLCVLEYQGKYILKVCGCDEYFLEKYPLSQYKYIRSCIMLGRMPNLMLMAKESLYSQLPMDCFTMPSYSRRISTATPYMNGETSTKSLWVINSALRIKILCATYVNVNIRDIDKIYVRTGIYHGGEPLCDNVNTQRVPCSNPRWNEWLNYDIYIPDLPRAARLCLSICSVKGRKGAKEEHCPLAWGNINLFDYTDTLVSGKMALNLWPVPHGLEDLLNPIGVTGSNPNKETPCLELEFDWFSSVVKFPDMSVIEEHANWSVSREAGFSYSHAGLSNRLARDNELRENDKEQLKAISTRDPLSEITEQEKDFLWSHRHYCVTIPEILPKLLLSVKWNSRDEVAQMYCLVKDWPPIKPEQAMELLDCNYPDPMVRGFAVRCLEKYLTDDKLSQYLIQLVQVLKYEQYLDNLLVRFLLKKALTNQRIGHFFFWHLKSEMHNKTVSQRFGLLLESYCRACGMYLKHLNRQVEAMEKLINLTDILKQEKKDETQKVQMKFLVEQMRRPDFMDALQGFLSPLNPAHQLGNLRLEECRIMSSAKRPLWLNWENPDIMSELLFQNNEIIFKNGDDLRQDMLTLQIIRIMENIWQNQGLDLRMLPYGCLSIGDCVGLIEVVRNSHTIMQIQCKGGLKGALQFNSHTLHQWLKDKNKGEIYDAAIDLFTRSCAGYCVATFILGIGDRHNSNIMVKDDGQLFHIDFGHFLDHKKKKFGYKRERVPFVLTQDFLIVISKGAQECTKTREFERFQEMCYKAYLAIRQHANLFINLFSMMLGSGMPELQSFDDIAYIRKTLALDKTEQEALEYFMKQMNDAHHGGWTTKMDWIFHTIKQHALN

Assay [2] addresses Phosphatidylinositol 4,5-bisphosphate 3-kinase catalytic subunit beta isoform (Homo sapiens, UniProt P42338). The assay can be described thus: Inhibition of recombinant PI3K p110beta using L-alpha-phosphatidylinositol as substrate and [gamma33P]ATP after 60 mins by thin layer chromatographic technique. The gist of the method: as §1
In assay [3] the target is T1, Phosphatidylinositol 4,5-bisphosphate 3-kinase catalytic subunit delta isoform (Homo sapiens, UniProt O00329).
T1 sequence (O00329 whole entry): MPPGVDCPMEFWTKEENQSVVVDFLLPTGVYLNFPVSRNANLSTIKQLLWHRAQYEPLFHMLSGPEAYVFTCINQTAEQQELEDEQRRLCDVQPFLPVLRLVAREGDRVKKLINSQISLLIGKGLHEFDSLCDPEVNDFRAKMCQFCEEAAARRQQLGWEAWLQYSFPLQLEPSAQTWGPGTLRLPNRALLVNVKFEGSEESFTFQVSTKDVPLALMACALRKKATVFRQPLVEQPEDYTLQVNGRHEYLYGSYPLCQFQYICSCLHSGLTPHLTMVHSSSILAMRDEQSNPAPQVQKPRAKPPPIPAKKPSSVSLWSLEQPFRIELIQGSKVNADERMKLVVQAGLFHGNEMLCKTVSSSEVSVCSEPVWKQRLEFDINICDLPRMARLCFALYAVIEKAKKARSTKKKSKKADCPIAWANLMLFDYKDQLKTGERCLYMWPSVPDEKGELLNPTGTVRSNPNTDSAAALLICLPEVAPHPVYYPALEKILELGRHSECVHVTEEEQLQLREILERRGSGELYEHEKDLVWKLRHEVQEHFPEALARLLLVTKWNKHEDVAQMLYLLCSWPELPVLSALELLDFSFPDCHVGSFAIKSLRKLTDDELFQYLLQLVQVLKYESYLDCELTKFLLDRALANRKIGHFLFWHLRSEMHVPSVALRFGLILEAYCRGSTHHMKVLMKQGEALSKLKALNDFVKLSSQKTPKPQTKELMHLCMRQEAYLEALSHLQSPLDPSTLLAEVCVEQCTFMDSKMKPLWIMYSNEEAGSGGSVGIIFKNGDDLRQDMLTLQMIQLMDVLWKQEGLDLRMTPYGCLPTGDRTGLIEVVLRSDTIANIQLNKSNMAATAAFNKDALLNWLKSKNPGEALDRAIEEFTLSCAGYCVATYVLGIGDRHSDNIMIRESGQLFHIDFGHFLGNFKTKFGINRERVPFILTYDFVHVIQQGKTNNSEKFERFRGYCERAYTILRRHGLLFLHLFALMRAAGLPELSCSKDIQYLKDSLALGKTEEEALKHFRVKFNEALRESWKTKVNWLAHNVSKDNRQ
As to the kind of experiment: Inhibition of recombinant PI3K p110delta using L-alpha-phosphatidylinositol as substrate and [gamma33P]ATP after 60 mins by thin layer chromatographic technique. In short, it runs like this: as §1

The nature of assay [4]: Cytotoxicity against human NZB5 cells expressing wild type p110alpha assessed as inhibition of [3H]thymidine incorporation after 5 days. The assay is classed as functional, cell-based. The gist of the method: (§2)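 Early-passage lab-derived lines in α-MEM with insulin, transferrin, selenite and 5% FBS. Seeded at 1000 cells/well; drug added in 10-fold steps up to 20 µM. Incubated five days under 5% O₂/5% CO₂/90% N₂, with ³H-thymidine (0.04 µCi/well) over the last 6 h. Duplicates per dose; least-squares exponential fit; IC50 is the concentration giving 50% less incorporation.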
On the technique in general: Incorporation of labelled thymidine or its analogues reports DNA synthesis.

Assay [5] is described as follows: Cytotoxicity against human NZOV9 cells expressing p110alpha Y1021C mutant assessed as inhibition of [3H]thymidine incorporation after 5 days. The assay is classed as functional, cell-based. The gist of the method:
as §2

Phosphatidylinositol 4,5-bisphosphate 3-kinase catalytic subunit beta isoform, sequence (P42338 whole entry, canonical isoform): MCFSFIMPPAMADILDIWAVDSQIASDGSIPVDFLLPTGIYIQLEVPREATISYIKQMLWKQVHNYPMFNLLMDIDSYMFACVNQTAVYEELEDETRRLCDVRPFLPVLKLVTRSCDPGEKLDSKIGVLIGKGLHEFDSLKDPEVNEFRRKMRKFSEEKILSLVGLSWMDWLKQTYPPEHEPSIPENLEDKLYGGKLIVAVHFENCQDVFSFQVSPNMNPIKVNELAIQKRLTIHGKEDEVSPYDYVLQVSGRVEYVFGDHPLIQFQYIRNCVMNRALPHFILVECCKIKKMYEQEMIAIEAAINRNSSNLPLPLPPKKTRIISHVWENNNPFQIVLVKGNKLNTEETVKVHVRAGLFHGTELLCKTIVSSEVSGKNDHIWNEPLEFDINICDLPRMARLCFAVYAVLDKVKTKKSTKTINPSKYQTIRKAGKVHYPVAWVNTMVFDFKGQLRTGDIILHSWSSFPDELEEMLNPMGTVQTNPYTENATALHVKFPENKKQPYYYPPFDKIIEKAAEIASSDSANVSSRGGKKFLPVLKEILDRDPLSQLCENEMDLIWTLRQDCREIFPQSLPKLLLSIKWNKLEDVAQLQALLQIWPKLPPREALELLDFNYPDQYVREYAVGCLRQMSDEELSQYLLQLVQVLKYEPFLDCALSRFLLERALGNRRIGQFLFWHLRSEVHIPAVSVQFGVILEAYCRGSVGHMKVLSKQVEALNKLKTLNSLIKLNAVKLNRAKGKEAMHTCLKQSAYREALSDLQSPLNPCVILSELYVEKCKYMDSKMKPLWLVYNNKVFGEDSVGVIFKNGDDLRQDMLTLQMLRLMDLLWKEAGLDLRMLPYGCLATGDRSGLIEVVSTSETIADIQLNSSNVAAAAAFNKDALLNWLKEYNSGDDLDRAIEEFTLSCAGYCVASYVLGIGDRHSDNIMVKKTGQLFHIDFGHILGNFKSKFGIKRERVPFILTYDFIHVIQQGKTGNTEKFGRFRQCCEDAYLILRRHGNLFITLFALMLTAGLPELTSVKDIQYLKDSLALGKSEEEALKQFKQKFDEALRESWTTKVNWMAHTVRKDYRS

Consider `Cc1ccc([N+](=O)[O-])cc1S(=O)(=O)N/N=C/c1cnn2ccc(C#N)cc12`, for which the pIC50 in assay [1] was 7.89; in assay [2], 6.21; in assay [3], 6.24; in assay [4] it was 5.59; in assay [5] it was 5.31.
For `Cc1ccc([N+](=O)[O-])cc1S(=O)(=O)N(C)/N=C/c1cnn2cc(Br)ccc12`, in that order: less than 6.00, less than 6.00, less than 6.00, less than 4.70 and 5.35.
The like results for `CNC(=O)c1ccn2ncc(/C=N/N(C)S(=O)(=O)c3cc([N+](=O)[O-])ccc3C)c2c1` were, in that order, less than 6.00, less than 6.00, less than 6.00, 5.00 and 5.00.
For `Cc1ccc([N+](=O)[O-])cc1S(=O)(=O)N(C)/N=C/c1cnn2ccc(Br)cc12`, in that order: 8.42, 6.64, 6.82, 6.51 and 7.30.
As to `CC/C(=N\N(C)S(=O)(=O)c1cc([N+](=O)[O-])ccc1C)c1cnn2ccc(C#N)cc12`, the pIC50 in assay [1] is 6.41; in assay [2], less than 6.00; in assay [3] it was less than 6.00; in assay [4] it was 6.39; in assay [5] it was 5.43.
Turning to `COC(=O)c1ccn2ncc(/C=N/N(C)S(=O)(=O)c3cc([N+](=O)[O-])ccc3C)c2c1`, the pIC50 was 6.44 in assay [1]; less than 6.00 in assay [2]; 6.16 in assay [3]; 5.74 in assay [4]; 5.82 in assay [5].
The like results for `Cc1ccc([N+](=O)[O-])cc1S(=O)(=O)N(C)/N=C/c1cnn2ccc(-c3ccccc3)cc12` were, in that order, less than 6.00, less than 6.00, less than 6.00, 5.00 and 5.00.
For `Cc1ccc([N+](=O)[O-])cc1S(=O)(=O)N(C)/N=C/c1cnn2c(C)cccc12`, in that order: 5.80, less than 6.00, less than 6.00, 5.22 and 5.92.
The like results for `Cc1ccc([N+](=O)[O-])cc1S(=O)(=O)N(C)/N=C/c1cnn2ccc(O)cc12` were, in that order, 6.47, less than 6.00, less than 6.00, less than 4.70 and less than 4.70.
Regarding `C/C(=N\NS(=O)(=O)c1cc([N+](=O)[O-])ccc1C)c1cnn2ccc(Br)cc12`, the pIC50 in assay [1] was 7.52; in assay [2], 6.32; in assay [3], 6.66; in assay [4], 6.38; in assay [5], 6.46.
For `Cc1ccc([N+](=O)[O-])cc1S(=O)(=O)N(C)/N=C/c1cnn2ccc(I)cc12`, in that order: 7.80, 6.43, 6.77, 7.40 and 7.30.
Consider `Cc1ccc([N+](=O)[O-])cc1S(=O)(=O)N(C)/N=C/c1cnn2ccc(Cl)cc12`, for which the pIC50 in assay [1] is 8.54; in assay [2], 6.41; in assay [3], 7.05; in assay [5], 6.26.
As to `C#Cc1ccn2ncc(/C=N/N(C)S(=O)(=O)c3cc([N+](=O)[O-])ccc3C)c2c1`, the pIC50 in assay [1] was 8.62; in assay [2], 7.52; in assay [3], 7.39; in assay [4], 6.80; in assay [5] it was 6.96.
Turning to `Cc1ccn2ncc(/C=N/N(C)S(=O)(=O)c3cc([N+](=O)[O-])ccc3C)c2c1`, the pIC50 in assay [1] was 6.96; in assay [2], less than 6.00; in assay [3], 6.15; in assay [4], 7.30; in assay [5] it was 7.15.
As for `Cc1ccc([N+](=O)[O-])cc1S(=O)(=O)N(C)/N=C/c1cnn2cc(F)c(C#N)cc12`, the pIC50 is 7.35 in assay [1], 5.74 in assay [2] and 5.60 in assay [3].
